From ChEMBL document CHEMBL1250433, “Synthesis of 5-arylidene-2-amino-4-azolones and evaluation of their anticancer activity” (2010) come the findings set out here.

What all share (format): functional
Assay [1] deals with OVCAR-3. The assay is described as follows: Cytotoxicity against human OVCAR-3 cells. Conditions: for TGI: read-out: pTGI (converted). The method in brief: (§1)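 Tested in the US National Cancer Institute 60 human tumour cell line screen. Dose-response parameters were calculated per cell line: GI50 (molar concentration giving 50% net growth inhibition), TGI (molar concentration giving total growth inhibition) and LC50 (molar concentration giving 50% net cell kill).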

Assay [2] relates to SW-620. Briefly: Cytotoxicity against human SW620 cells. To be noted: for TGI: read-out: pTGI (converted). Summed up:
as §1

For assay [3], the system named is CCRF-CEM. Briefly: Cytotoxicity against human CCRF-CEM cells. Conditions: for TGI: read-out: pTGI (converted). Summed up: as §1
Assay [4] has as its system UO-31. The assay is described as follows: Cytotoxicity against human UO31 cells. Conditions: for TGI: read-out: pTGI (converted). The method in brief: as §1
For assay [5], the system named is HL-60(TB). Briefly: Cytotoxicity against human HL-60(TB) cells. Conditions: for TGI: read-out: pTGI (converted). The method in brief:
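Tested in the National Cancer Institute 60 human tumour cell line in vitro screen, which includes leukaemia lines. From the dose–response data, GI50 is the molar concentration giving 50% inhibition of net cell growth, TGI is total growth inhibition, and LC50 is 50% net cell kill. Values are expressed as Log GI50.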

In assay [6] the test system is PC-3. Briefly: Cytotoxicity against human PC3 cells. Conditions: for TGI: read-out: pTGI (converted). The method in brief: as §1
Assay [7] has as its system MOLT-4. The assay is described as follows: Cytotoxicity against human MOLT4 cells. Summed up: as §1
For assay [8], the system named is SK-MEL-5. The assay is described as follows: Cytotoxicity against human SK-MEL-5 cells. Summed up: as §1
For assay [9], the system named is SR. Briefly: Cytotoxicity against human SR cells. Conditions: for TGI: read-out: pTGI (converted). The method in brief:
as §1

Assay [10] concerns K562. The assay is described as follows: Cytotoxicity against human K562 cells. The method in brief:
as §1

The test system of assay [11] is MDA-MB-435. The assay is described as follows: Cytotoxicity against human MDA-MB-435 cells. To be noted: for TGI: read-out: pTGI (converted). Summed up: as §1
For assay [12], the system named is NCI-H460. The assay is described as follows: Cytotoxicity against human NCI-H460 cells. Conditions: for TGI: read-out: pTGI (converted). The method in brief:
as §1

Assay [13] concerns NCI-H23. Briefly: Cytotoxicity against human NCI-H23 cells. To be noted: for TGI: read-out: pTGI (converted). Summed up: as §1
Assay [14] concerns CAKI-1. Briefly: Cytotoxicity against human Caki1 cells. To be noted: for TGI: read-out: pTGI (converted). Summed up: as §1
The test system of assay [15] is HCT-116. Briefly: Cytotoxicity against human HCT116 cells. The method in brief:
as §1

The test system of assay [16] is HCC 2998. The assay is described as follows: Cytotoxicity against human HCC2998 cells. The method in brief: as §1
Assay [17] concerns MCF7. The assay is described as follows: Cytotoxicity against human MCF7 cells. To be noted: for TGI: read-out: pTGI (converted). The method in brief:
as §1

Assay [18] relates to M14. The assay is described as follows: Cytotoxicity against human M14 cells. Summed up:
as §1

Assay [19] concerns NCI/ADR-RES. The assay is described as follows: Cytotoxicity against human NCI/ADR-RES cells. The method in brief: as §1
Assay [20] concerns KM12. The assay is described as follows: Cytotoxicity against human KM12 cells. Summed up: as §1
Assay [21] has as its system T47D. Briefly: Cytotoxicity against human T47D cells. Summed up: as §1
The subject of assay [22] is SNB-75. Briefly: Cytotoxicity against human SNB75 cells. The method in brief: as §1
Assay [23] has as its system OVCAR-4. Briefly: Cytotoxicity against human OVCAR4 cells. Summed up:
as §1

Assay [24] deals with HOP-62. Briefly: Cytotoxicity against human HOP62 cells. Summed up:
as §1

Assay [25] has as its system COLO 205. Briefly: Cytotoxicity against human COLO205 cells. Summed up: as §1
In assay [26] the test system is SF-268. Briefly: Cytotoxicity against human SF268 cells. The method in brief:
as §1

Assay [27] can be described thus: Cytotoxicity against human 786-O cells. The method in brief: as §1
Assay [28] deals with SF-295. Briefly: Cytotoxicity against human SF295 cells. Summed up: as §1
Assay [29] deals with U-251. The assay is described as follows: Cytotoxicity against human U251 cells. The method in brief:
as §1

Assay [30] has as its system HCT-15. Briefly: Cytotoxicity against human HCT15 cells. The method in brief: as §1
For assay [31], the system named is RPMI-8226. The assay is described as follows: Cytotoxicity against human RPMI8226 cells. Summed up:
as §1

Assay [32] deals with RXF 393. Briefly: Cytotoxicity against human RXF393 cells. Summed up:
as §1

Some results are limits rather than exact numbers.

As a reminder, the GI50 is the concentration at which growth is held to half of that of the control. Lower therefore signals more potent growth inhibition. For the compound `O=C1N=C(Nc2cccc(O)c2)S/C1=C\C(Cl)=C/c1ccc([N+](=O)[O-])cc1`, the GI50 in assay [1] was 372 nM; in assay [2], 832 nM. The figures for the TGI in assay [1] and in [2] were 955 nM and 2630 nM, respectively.
Take `COc1cc(/C=C2\SC(Nc3ccc(O)cc3)=NC2=O)ccc1OCc1ccc(F)cc1`: the GI50 in [3] was 200 nM; in [4], 891 nM; in [5], 603 nM. Besides, the results for the TGI in [3], in [4] and in assay [5] were 1150 nM, 28800 nM and 10200 nM, respectively.
Consider `O=C1N=C(Nc2ccccc2Cl)N/C1=C\c1ccc(Cl)cc1Cl`, for which, in assay [5], the GI50 was 123 nM and the TGI was 1820 nM.
Turning to `COc1ccc(CNC2=NC(=O)/C(=C/c3ccccc3Cl)N2)cc1`, in [6], growth was halved (GI50) at 91.2 nM and the TGI is 27500 nM.
For `O=C1N=C(NCc2ccc(Cl)cc2)N/C1=C\c1c(Cl)cccc1Cl`, in [3], growth was halved (GI50) at 1070 nM and the TGI was 29500 nM.
Take `O=C1N=C(Nc2ccc(Cl)cc2)N/C1=C\c1ccc(Cl)cc1`: in [6], the GI50 was 380 nM and the TGI is 4370 nM.
With `O=C1N=C(Nc2cccc(Cl)c2)N/C1=C\c1cccc(F)c1`, the concentration for 50% growth inhibition (GI50) in [7] was 1050 nM.
For `CN(C1=NC(=O)/C(=C/C(Cl)=C\c2ccc([N+](=O)[O-])cc2)S1)c1ccc(O)cc1`, the concentration for 50% growth inhibition (GI50) in assay [8] is less than 10 nM. Also, the TGI in assay [8] (read-out: pTGI) was less than 10 nM.
For `CN(C1=NC(=O)/C(=C/c2cccc(Cl)c2Cl)S1)c1ccc(O)cc1`, in [9], the GI50 is 437 nM and the TGI is 2630 nM.
Consider `O=C1N=C(Nc2cccc(O)c2)S/C1=C\c1ccc(Cl)cc1`, for which, in assay [1], halving of growth (GI50) required 490 nM and the TGI was 2750 nM.
Take `COc1ccc(/C=C2\SC(Nc3ccc(O)cc3)=NC2=O)cc1OC`: the figures for the concentration for 50% growth inhibition (GI50) in assay [10] and in assay [11] were 398 nM and 407 nM, respectively. Also, the TGI is 6760 nM in assay [10] (read-out: pTGI (converted)) and 2040 nM in assay [11].
For `O=C1N=C(Nc2ccc(O)cc2)S/C1=C\c1ccc(F)cc1`, the GI50 in [4] is 955 nM; in assay [1] it was 324 nM; in [12], 263 nM; in assay [13] it was 372 nM; in assay [14], 479 nM; in assay [15] it was 219 nM. Besides, the GI50 in assay [16] was 562 nM; in assay [17], 35.5 nM; in assay [18], 617 nM; in [19], 631 nM; in assay [9] it was 537 nM; in assay [20], 132 nM. The GI50 in assay [21] was 661 nM; in assay [22], 407 nM; in assay [23], 832 nM; in assay [24] it was 427 nM; in [25], 631 nM; in assay [26], 490 nM. In addition, the 50% growth inhibitory concentration (GI50) in assay [11] is 31.6 nM; in assay [2], 525 nM; in assay [27] (786-0), 309 nM; in assay [28], 380 nM. Moreover, the TGI in [4] was greater than 100000 nM; in [1], 562 nM; in assay [12], 955 nM; in assay [13] it was 2090 nM; in assay [14] it was 2450 nM; in assay [15] (read-out: pTGI (converted)) it was 4370 nM. Also, the TGI in assay [16] (read-out: pTGI (converted)) was 2140 nM; in assay [17], 115 nM; in assay [18] (read-out: pTGI (converted)) it was 11500 nM; in assay [19] (read-out: pTGI (converted)) it was 3160 nM; in [9], greater than 100000 nM; in assay [20] (read-out: pTGI (converted)), 741 nM. Moreover, the TGI is greater than 100000 nM in assay [21] (read-out: pTGI); greater than 100000 nM in [22] (read-out: pTGI); greater than 100000 nM in assay [23] (read-out: pTGI); 13200 nM in assay [24] (read-out: pTGI (converted)); greater than 100000 nM in assay [25] (read-out: pTGI); 4370 nM in assay [26] (read-out: pTGI (converted)). Further, the TGI was 145 nM in assay [11]; greater than 100000 nM in assay [2]; 10000 nM in assay [27] (786-0, read-out: pTGI (converted)); 1910 nM in assay [28] (read-out: pTGI (converted)).
Turning to `O=C1N=C(Nc2ccc(O)cc2)S/C1=C\c1ccc(Cl)cc1`, the GI50 in assay [3] is 851 nM; in assay [29], 490 nM; in [30], 427 nM; in assay [1] it was 162 nM; in assay [31], 407 nM; in assay [12], 977 nM. For the same compound, the concentration for 50% growth inhibition (GI50) is 562 nM in [13]; 501 nM in [14]; 50.1 nM in assay [17]; 603 nM in [7]; 145 nM in [9]; 257 nM in assay [10]. The concentration for 50% growth inhibition (GI50) in assay [11] was 398 nM; in assay [5], 437 nM; in [32], 117 nM. Besides, the TGI in assay [3] was 10200 nM; in assay [30] (read-out: pTGI) it was greater than 100000 nM; in assay [1], 490 nM; in [31] (read-out: pTGI), greater than 100000 nM; in [12] it was 87100 nM; in [13], 3240 nM. Moreover, the TGI in assay [14] was 6460 nM; in assay [17], 219 nM; in assay [7] (read-out: pTGI (converted)) it was 17000 nM; in [9] it was 525 nM; in assay [11], 1660 nM; in assay [5], 10200 nM. Moreover, the TGI in [32] (read-out: pTGI (converted)) is 3980 nM.
